# From ChEMBL document CHEMBL1157888, “New 5-HT(1A) receptor ligands containing a N'-cyanoisonicotinamidine nucleus: synthesis and in vitro pharmacological evaluation” (Bioorg Med Chem Lett, 2010)
# Molecular target: T1, 5-hydroxytryptamine receptor 1A (Rattus norvegicus, UniProt P19327)
# T1 sequence (P19327 whole entry): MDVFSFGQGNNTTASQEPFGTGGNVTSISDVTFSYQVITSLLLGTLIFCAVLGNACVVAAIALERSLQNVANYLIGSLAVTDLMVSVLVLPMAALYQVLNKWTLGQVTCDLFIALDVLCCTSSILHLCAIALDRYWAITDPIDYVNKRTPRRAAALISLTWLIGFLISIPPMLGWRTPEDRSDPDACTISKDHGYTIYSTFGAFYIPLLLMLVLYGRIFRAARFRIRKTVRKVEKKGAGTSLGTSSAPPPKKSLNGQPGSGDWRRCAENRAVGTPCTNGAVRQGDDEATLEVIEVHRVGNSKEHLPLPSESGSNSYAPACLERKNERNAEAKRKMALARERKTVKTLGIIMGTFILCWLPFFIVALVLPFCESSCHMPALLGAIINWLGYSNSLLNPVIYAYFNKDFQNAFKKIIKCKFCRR
# Test: Displacement of [3H]-8-OH-DPAT from 5-HT1A receptor in Sprague-Dawley rat brain cortex after 30 mins liquid scintillation spectrometer
# Assay type: tissue-based, Cerebral cortex
# Conditions: read-out: Ki; call rule not given here
# How it was run: (§1)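 Radioligand competition binding. Compounds were dissolved in ethanol or in 5% DMSO, and blank runs checked 5% DMSO for interference with binding. Six test-compound concentrations, each in triplicate, gave IC50 values by curve fitting. Ki was calculated by Cheng–Prusoff, Ki = IC50/(1 + S/KD), where S is the hot-ligand concentration and KD came from Scatchard analysis for each labeled ligand.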
row,Structure (SMILES),Ki [nM]
1,CCOCCN1CCN(CCCN/C(=N\C#N)c2ccncc2)CC1,> 10000
2,N#C/N=C(\NCCCN1CCN(c2cccc(C(F)(F)F)c2)CC1)c1ccncc1,141
3,N#C/N=C(\NCCCN1CCN(c2ncccn2)CC1)c1ccncc1,172
4,COc1ccc(N2CCN(CCCN/C(=N\C#N)c3ccncc3)CC2)cc1,> 10000
5,Cc1cccc(N2CCN(CCCN/C(=N\C#N)c3ccncc3)CC2)c1C,101
6,N#C/N=C(\NCCCN1CCN(c2ccccc2Cl)CC1)c1ccncc1,166
7,N#C/N=C(\NCCCN1CCN(Cc2ccc3c(c2)OCO3)CC1)c1ccncc1,> 10000
8,N#C/N=C(\NCCCN1CCN(C(=O)c2ccco2)CC1)c1ccncc1,> 10000

# Molecular target: 5-hydroxytryptamine receptor 2A (Rattus norvegicus, UniProt P14842)
# Test: Displacement of [3H]ketanserin hydrochloride from 5-HT2A receptor in Sprague-Dawley rat brain cortex after 15 mins
# Conditions: not given
# How it was run: as §1
# 5-hydroxytryptamine receptor 2A, sequence (P14842 whole entry): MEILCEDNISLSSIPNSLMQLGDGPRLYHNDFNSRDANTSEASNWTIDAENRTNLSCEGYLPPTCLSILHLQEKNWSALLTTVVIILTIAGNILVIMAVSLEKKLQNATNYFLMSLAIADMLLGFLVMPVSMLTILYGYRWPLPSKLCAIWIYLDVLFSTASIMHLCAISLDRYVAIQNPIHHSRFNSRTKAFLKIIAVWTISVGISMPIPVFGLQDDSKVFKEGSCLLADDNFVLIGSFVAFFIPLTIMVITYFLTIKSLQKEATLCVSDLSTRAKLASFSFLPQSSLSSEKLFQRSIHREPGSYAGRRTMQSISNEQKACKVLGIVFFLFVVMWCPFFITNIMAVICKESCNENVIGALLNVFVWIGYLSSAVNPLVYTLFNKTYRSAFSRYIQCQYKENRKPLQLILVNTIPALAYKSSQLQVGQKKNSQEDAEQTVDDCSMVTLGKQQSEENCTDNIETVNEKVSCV
row,Structure (SMILES),Ki
1,CCOCCN1CCN(CCCN/C(=N\C#N)c2ccncc2)CC1,Not Active
2,N#C/N=C(\NCCCN1CCN(c2ncccn2)CC1)c1ccncc1,Not Active

# Same assay, conditions: read-out: Ki
row,Structure (SMILES),Ki [nM]
1,N#C/N=C(\NCCCN1CCN(c2cccc(C(F)(F)F)c2)CC1)c1ccncc1,32.1
2,COc1ccc(N2CCN(CCCN/C(=N\C#N)c3ccncc3)CC2)cc1,> 10000
3,Cc1cccc(N2CCN(CCCN/C(=N\C#N)c3ccncc3)CC2)c1C,> 10000
4,N#C/N=C(\NCCCN1CCN(c2ccccc2Cl)CC1)c1ccncc1,> 10000
5,N#C/N=C(\NCCCN1CCN(Cc2ccc3c(c2)OCO3)CC1)c1ccncc1,> 10000
6,N#C/N=C(\NCCCN1CCN(C(=O)c2ccco2)CC1)c1ccncc1,> 10000

# Molecular target: T2, 5-hydroxytryptamine receptor 2C (Rattus norvegicus, UniProt P08909)
# T2 sequence (P08909 whole entry): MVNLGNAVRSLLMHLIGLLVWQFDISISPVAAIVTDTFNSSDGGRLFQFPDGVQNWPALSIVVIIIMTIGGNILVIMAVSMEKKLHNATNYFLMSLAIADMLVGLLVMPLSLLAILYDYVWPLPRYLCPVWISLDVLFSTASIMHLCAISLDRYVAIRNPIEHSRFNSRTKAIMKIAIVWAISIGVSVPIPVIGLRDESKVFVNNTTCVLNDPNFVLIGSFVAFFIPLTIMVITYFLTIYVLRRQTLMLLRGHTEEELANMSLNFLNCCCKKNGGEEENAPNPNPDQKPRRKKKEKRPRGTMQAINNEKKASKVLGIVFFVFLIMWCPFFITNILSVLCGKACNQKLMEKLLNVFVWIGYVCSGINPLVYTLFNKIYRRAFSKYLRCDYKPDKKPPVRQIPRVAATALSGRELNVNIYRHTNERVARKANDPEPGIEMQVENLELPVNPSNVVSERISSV
# Test: Displacement of [3H]mesulergine from 5-HT2C receptor in Sprague-Dawley rat brain cortex after 15 mins
# Conditions: not given
# How it was run: as §1
row,Structure (SMILES),Ki
1,CCOCCN1CCN(CCCN/C(=N\C#N)c2ccncc2)CC1,Not Active
2,N#C/N=C(\NCCCN1CCN(c2cccc(C(F)(F)F)c2)CC1)c1ccncc1,Not Active
3,N#C/N=C(\NCCCN1CCN(c2ncccn2)CC1)c1ccncc1,Not Active
4,COc1ccc(N2CCN(CCCN/C(=N\C#N)c3ccncc3)CC2)cc1,Not Active
5,Cc1cccc(N2CCN(CCCN/C(=N\C#N)c3ccncc3)CC2)c1C,Not Active
6,N#C/N=C(\NCCCN1CCN(c2ccccc2Cl)CC1)c1ccncc1,Not Active
7,N#C/N=C(\NCCCN1CCN(Cc2ccc3c(c2)OCO3)CC1)c1ccncc1,Not Active
8,N#C/N=C(\NCCCN1CCN(C(=O)c2ccco2)CC1)c1ccncc1,Not Active
